Source: ChEMBL document CHEMBL4680153, “New Spisulosine Derivative promotes robust autophagic response to cancer cells” (Eur J Med Chem, 2020)
Activity calls are given as the source filed them. The rule behind the calls is not given here.

What was measured:
MDA-MB-231 = experiment: Antiproliferative activity against human MDA-MB-231 cells assessed as reduction in cell growth at 10 uM incubated for 48 hrs by SRB assay relative to control; assay type: functional
Summary of the method: (§1)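 Early-passage cells plated at 40% confluency and left overnight, then exposed to 10 μM compound for 48 h. Growth was measured by sulforhodamine B staining, with absorbance at 510 nm. Percent growth inhibition was calculated against untreated cells.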

MCF7 = experiment: Antiproliferative activity against human MCF7 cells assessed as reduction in cell growth at 10 uM incubated for 48 hrs by SRB assay relative to control; assay type: functional; summary of the method: as §1
HT-29 = experiment: Antiproliferative activity against human HT-29 cells assessed as reduction in cell growth at 10 uM incubated for 48 hrs by SRB assay relative to control; assay type: functional; summary of the method: as §1
NCI-H358 = experiment: Antiproliferative activity against human NCI-H358 cells assessed as reduction in cell growth at 10 uM incubated for 48 hrs by SRB assay relative to control; assay type: functional; summary of the method: as §1
DLD-1 [1] = experiment: Antiproliferative activity against human DLD-1 cells assessed as reduction in cell growth at 10 uM incubated for 48 hrs by SRB assay relative to control; assay type: functional; summary of the method: as §1
A549 = experiment: Antiproliferative activity against human A549 cells assessed as reduction in cell growth at 10 uM incubated for 48 hrs by SRB assay relative to control; assay type: functional; summary of the method: as §1
LNCaP = experiment: Cytotoxicity against human LNCaP cells assessed as reduction in cell viability incubated for 48 hrs by MTT assay; assay type: functional, cell-based
DLD-1 [2] = experiment: Induction of autophagy in human DLD-1 cells assessed as reduction in cell viability at 7.5 uM incubated for 24 hrs in presence of Bafilomycin-A1 by crystal violet staining based phase contrast microscopic analysis; assay type: functional
DLD-1 [3] = experiment: Induction of apoptosis in human DLD-1 cells assessed as viable cells at 7.5 uM incubated for 18 hrs by Annexin V-FITC and propidium iodide staining based flow cytometry analysis (reference value: 85.2 %); assay type: functional; details: read-out: Activity
PC-3 = experiment: Cytotoxicity against human PC-3 cells assessed as reduction in cell viability incubated for 48 hrs by MTT assay; assay type: functional, cell-based; details: PC-3, 48 h
DLD-1 [4] = experiment: Induction of apoptosis in human DLD-1 cells assessed as necrotic cells at 7.5 uM incubated for 18 hrs by Annexin V-FITC and propidium iodide staining based flow cytometry analysis (reference value: 4.1 %); assay type: functional
DLD-1 [5] = experiment: Induction of apoptosis in human DLD-1 cells assessed as increase in PARP cleavage at 5 to 7.5 uM by Western blot analysis; assay type: functional, cell-based; details: dose 5-7.5 µM
Summary of the method: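 DLD-1 cells were treated at 7.5 μM for 18 h and lysed in NP-40 buffer containing protease and phosphatase inhibitors. Protein was quantified by BCA, and equal amounts were run on 15% SDS-PAGE and transferred to PVDF. Cleaved PARP was probed and detected by enhanced chemiluminescence.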

DLD-1 [6] = experiment: Induction of apoptosis in human DLD-1 cells assessed as late apoptotic cells at 7.5 uM incubated for 18 hrs by Annexin V-FITC and propidium iodide staining based flow cytometry analysis (reference value: 5.7 %); assay type: functional
HCT-116 = experiment: Cytotoxicity against human HCT-116 cell; assay type: functional, cell-based
DLD-1 [7] = experiment: Induction of apoptosis in human DLD-1 cells assessed as early apoptotic cells at 7.5 uM incubated for 18 hrs by Annexin V-FITC and propidium iodide staining based flow cytometry analysis (reference value: 4.95 %); assay type: functional
HL-60 = experiment: Cytotoxicity against human HL-60 cell; assay type: functional, cell-based
KB = experiment: Cytotoxicity against human KB cell; assay type: functional, cell-based

Structure (SMILES): CCCCCCCCCCCCCC[C@H](O)[C@H](CN1CCSCC1)NC(=O)OC(C)(C)C
- inhibition at 10 µM (MDA-MB-231): 6.84%
- inhibition at 10 µM (MCF7): 30.2%
- inhibition at 10 µM (HT-29): 12%
- inhibition at 10 µM (NCI-H358): 10.8%
- inhibition at 10 µM (DLD-1 [1]): 32.4%
- inhibition at 10 µM (A549): 32%

Structure (SMILES): CCCCCCCCCCCCCC[C@H](OCOC)[C@H](CN1CCCCC1)NC(=O)OC(C)(C)C
- inhibition at 10 µM (MDA-MB-231): 9.84%
- inhibition at 10 µM (MCF7): 27.3%
- inhibition at 10 µM (HT-29): 14.2%
- inhibition at 10 µM (NCI-H358): 15.2%
- inhibition at 10 µM (DLD-1 [1]): 43.7%
- inhibition at 10 µM (A549): 19%

Structure (SMILES): CCCCCCCCCCCCCCC[C@@H](O)[C@H](C)N
- IC50 (LNCaP): 1000 nM
- Activity (DLD-1 [2]): Active
- viability at 7.5 µM (DLD-1 [3]): 78%
- IC50 (PC-3): 1000 nM
- Activity (DLD-1 [4]): 4.2%
- Activity (DLD-1 [5]): Active
- Activity (DLD-1 [6]): 3.4%
- IC50 (HCT-116): 100 nM
- Activity (DLD-1 [7]): 14.2%
- IC50 (HL-60): 100 nM
- IC50 (KB): 100 nM

Structure (SMILES): CCCCCCCCCCCCCC[C@H](OCOC)[C@H](CN(CC)CC)NC(=O)OC(C)(C)C
- inhibition at 10 µM (MDA-MB-231): 0.84%
- inhibition at 10 µM (MCF7): 25.2%
- inhibition at 10 µM (HT-29): -3.21%
- inhibition at 10 µM (NCI-H358): 14.9%
- inhibition at 10 µM (DLD-1 [1]): 46.2%
- inhibition at 10 µM (A549): 27.5%

Structure (SMILES): CCCCCCCCCCCCCC[C@H](OCOC)[C@H](CO[Si](c1ccccc1)(c1ccccc1)C(C)(C)C)NC(=O)OC(C)(C)C
- inhibition at 10 µM (MDA-MB-231): -28%
- inhibition at 10 µM (MCF7): -7.95%
- inhibition at 10 µM (HT-29): -18.8%
- inhibition at 10 µM (NCI-H358): -2.89%
- inhibition at 10 µM (DLD-1 [1]): -14.6%
- inhibition at 10 µM (A549): 15.1%

Structure (SMILES): CCCCCCCCCCCCCC[C@H](O)[C@H](CN(C(C)C)C(C)C)NC(=O)OC(C)(C)C
- inhibition at 10 µM (MDA-MB-231): -1.17%
- inhibition at 10 µM (MCF7): 25.3%
- inhibition at 10 µM (HT-29): 11.6%
- inhibition at 10 µM (NCI-H358): 11.3%
- inhibition at 10 µM (DLD-1 [1]): 34.8%
- inhibition at 10 µM (A549): 22.9%

Structure (SMILES): COc1cccc2c1C(=O)c1c(O)c3c(c(O)c1C2=O)C[C@@](O)(C(=O)CO)C[C@@H]3O[C@H]1C[C@H](N)[C@H](O)[C@H](C)O1 [DOXORUBICIN]
- inhibition at 10 µM (MDA-MB-231): 80.2%
- inhibition at 10 µM (MCF7): 88.5%
- inhibition at 10 µM (HT-29): 78.4%
- inhibition at 10 µM (NCI-H358): 77.5%
- inhibition at 10 µM (DLD-1 [1]): 76.7%
- inhibition at 10 µM (A549): 80.2%

Structure (SMILES): CCCCCCCCCCCCCC[C@H](OCOC)[C@H](CN(CCCC)CCCC)NC(=O)OC(C)(C)C
- inhibition at 10 µM (MDA-MB-231): 22.3%
- inhibition at 10 µM (MCF7): 27.1%
- inhibition at 10 µM (HT-29): 15%
- inhibition at 10 µM (NCI-H358): 25.1%
- inhibition at 10 µM (DLD-1 [1]): 56%
- inhibition at 10 µM (A549): 42.2%

Structure (SMILES): CCCCCCCCCCCCCC[C@H](O)[C@H](Cc1ccc(OC)cc1)NC(=O)OC(C)(C)C
- inhibition at 10 µM (MDA-MB-231): -16.5%
- inhibition at 10 µM (MCF7): 8.77%
- inhibition at 10 µM (HT-29): -7.41%
- inhibition at 10 µM (NCI-H358): 6.37%
- inhibition at 10 µM (DLD-1 [1]): 27.9%
- inhibition at 10 µM (A549): 23.4%

Structure (SMILES): CCCCCCCCCCCCCC[C@H](O)[C@H](CO[Si](c1ccccc1)(c1ccccc1)C(C)(C)C)NC(=O)OC(C)(C)C
- inhibition at 10 µM (MDA-MB-231): -37.5%
- inhibition at 10 µM (MCF7): 2.79%
- inhibition at 10 µM (HT-29): -14.4%
- inhibition at 10 µM (NCI-H358): 3.11%
- inhibition at 10 µM (DLD-1 [1]): 10.4%
- inhibition at 10 µM (A549): 14.6%

Structure (SMILES): CCCCCCCCCCCCCC[C@H](OCOC)[C@H](CN1CCN(C)CC1)NC(=O)OC(C)(C)C
- inhibition at 10 µM (MDA-MB-231): 24%
- inhibition at 10 µM (MCF7): 28%
- inhibition at 10 µM (NCI-H358): 18.9%
- inhibition at 10 µM (DLD-1 [1]): 31.9%
- inhibition at 10 µM (A549): 18.2%

Structure (SMILES): CCCCCCCCCCCCCC[C@H](O)[C@H](CN(CC)CC)NC(=O)OC(C)(C)C
- inhibition at 10 µM (MDA-MB-231): -1.45%
- inhibition at 10 µM (MCF7): 18.7%
- inhibition at 10 µM (NCI-H358): 8.37%
- inhibition at 10 µM (DLD-1 [1]): 14.7%
- inhibition at 10 µM (A549): 18.5%

Structure (SMILES): CCCCCCCCCCCCCC[C@H](OCOC)[C@H](CN(C(C)C)C(C)C)NC(=O)OC(C)(C)C
- inhibition at 10 µM (MDA-MB-231): 31%
- inhibition at 10 µM (MCF7): 26.9%
- inhibition at 10 µM (HT-29): 19.9%
- inhibition at 10 µM (NCI-H358): 26.6%
- inhibition at 10 µM (DLD-1 [1]): 53.9%
- inhibition at 10 µM (A549): 22.6%

Structure (SMILES): CCCCCCCCCCCCCC[C@H](O)[C@H](CN(CCCC)CCCC)NC(=O)OC(C)(C)C
- inhibition at 10 µM (MDA-MB-231): -9.61%
- inhibition at 10 µM (MCF7): 21.5%
- inhibition at 10 µM (HT-29): 9.83%
- inhibition at 10 µM (NCI-H358): 9.4%
- inhibition at 10 µM (DLD-1 [1]): 23.4%
- inhibition at 10 µM (A549): 30%

Structure (SMILES): CC(C)(C)OC(=O)N[C@H](CO)CO[Si](c1ccccc1)(c1ccccc1)C(C)(C)C
- inhibition at 10 µM (MDA-MB-231): 32.3%
- inhibition at 10 µM (MCF7): 28.3%
- inhibition at 10 µM (HT-29): 46.2%
- inhibition at 10 µM (NCI-H358): 53.4%
- inhibition at 10 µM (DLD-1 [1]): 73.5%
- inhibition at 10 µM (A549): 25.4%

Structure (SMILES): CCCCCCCCCCCCCC[C@H](OCOC)[C@H](CO)NC(=O)OC(C)(C)C
- inhibition at 10 µM (MDA-MB-231): -5.67%
- inhibition at 10 µM (MCF7): 10.2%
- inhibition at 10 µM (HT-29): 22%
- inhibition at 10 µM (NCI-H358): 18.4%
- inhibition at 10 µM (DLD-1 [1]): 54.8%
- inhibition at 10 µM (A549): 25.9%

Structure (SMILES): CCCCCCCCCCCCCC[C@H](OCOC)[C@H](CN1CCSCC1)NC(=O)OC(C)(C)C
- inhibition at 10 µM (MDA-MB-231): 4.73%
- inhibition at 10 µM (MCF7): 24%
- inhibition at 10 µM (HT-29): 8.57%
- inhibition at 10 µM (NCI-H358): 22.7%
- inhibition at 10 µM (DLD-1 [1]): 58.5%
- inhibition at 10 µM (A549): 29.9%
